Experimental data pooled from the literature.
Each line is one published result; the experiments were not run side by side.
PIK3C3: Phosphatidylinositol 3-kinase catalytic subunit type 3 (PIK3C3, Homo sapiens, UniProt Q8NEB9)
ATXN3: Ataxin-3 (ATXN3, Homo sapiens, UniProt P54252)

Structure (SMILES) | target | assay | conditions | inhibition [%]
c1ccc(C(NCCNC(c2ccccc2)c2ccccc2)c2ccccc2)cc1 | Apelin receptor (APLNR, Homo sapiens, UniProt P35414) | cell-free assay | 10 µM | 46
Cn1cc(-c2cccc(N3CCc4c(sc5c4CC(C)(C)C5)C3=O)c2CO)cc(Nc2ccncn2)c1=O | PIK3C3 | enzyme activity, inhibitor | 1 µM | 0
COc1cc(Nc2ncc(F)c(Nc3ccc4c(n3)NC(=O)C(C)(C)O4)n2)cc(OC)c1OC | Serine/threonine-protein kinase RIO2 (RIOK2, Homo sapiens, UniProt Q9BVS4) | binding | 10 µM | 83
COCc1c(-c2cc3cc(C)cc(OC)c3s2)c2c(N)ncnn2c1CN1CCNC(=O)C1 | Alpha-2C adrenergic receptor (ADRA2C, Homo sapiens, UniProt P18825) | ligand displacement, radioligand | 10 µM | 31
O=C(Nc1cccnn1)N1CCN([C@@H]2CCOc3cc(C(F)(F)F)ccc32)CC1 | cGMP-inhibited 3',5'-cyclic phosphodiesterase 3A (PDE3A, Homo sapiens, UniProt Q14432) | cell-free assay | 20 µM | 4
CN(C)C(=O)COC(=O)Cc1ccc(OC(=O)c2ccc(NC(=N)N)cc2)cc1 | ATXN3 | enzyme activity, inhibitor | 10 µM | 3
Cn1cc(-c2cc(F)cc(N3CCn4c(cc5c4CCCC5)C3=O)c2CO)cc(Nc2ccc(N3CCN(C4COC4)CC3)cn2)c1=O | Serine/threonine-protein kinase TAO2 (TAOK2, Homo sapiens, UniProt Q9UL54) | enzyme activity, inhibitor | 0.1 µM | 7
C#Cc1n[nH]c2c(-c3cn([C@@H](C)c4ccccn4)c(=O)[nH]c3=O)cc(F)cc12 | PIK3C3 | enzyme activity, inhibitor | 0.1 µM | 8.6
N=C(N)c1ccc2cc(OC(=O)c3ccc(N=C(N)N)cc3)ccc2c1 | ATXN3 | enzyme activity, inhibitor | 10 µM | 0
C#Cc1n[nH]c2c(-c3cn([C@@H](C)c4ccccc4)c(=O)[nH]c3=O)cc(F)cc12 | Phosphatidylinositol 4-phosphate 3-kinase C2 domain-containing subunit alpha (PIK3C2A, Homo sapiens, UniProt O00443) | enzyme activity, inhibitor | 0.1 µM | 11.7
CCN(CC)CCCC[C@H](NC(=O)[C@H](CC(C)C)NC(=O)[C@H](C)NC(=O)[C@H](Cc1ccccc1)NC(=O)c1ccc(C(C)(C)C)cc1)C(=O)N[C@@H](CO)C(=O)OC | Nociceptin receptor (OPRL1, Homo sapiens, UniProt P41146) | ligand displacement, radioligand | 10 µM | 23
